Experimental data as given in ChEMBL document CHEMBL1795318, “Development of tetrahydroisoquinoline-based hydroxamic acid derivatives: potent histone deacetylase inhibitors with marked in vitro and in vivo antitumor activities” (J Med Chem, 2011).

Columns and labels:
A549 = experiment: Cytotoxicity against human A549 cells after 48 hrs by MTT assay; format: functional, cell-based; settings: A549, 48 h
Summary of the method: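 Cells kept in RPMI1640 with 10% FBS, 37 °C, 5% CO₂; seeded day before dosing, grown ≥4 h, treated with a concentration series for 48 h. MTT 0.5% solution added, 4 h further; formazan dissolved in DMSO 15 min, absorbance at 570 nm. Mean of three experiments.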

MDA-MB-231 = experiment: Cytotoxicity against human MDA-MB-231 cells after 48 hrs by MTT assay; format: functional, cell-based; settings: MDA-MB-231, 48 h
Histone deacetylase 8 = target: T1, Histone deacetylase 8 (Homo sapiens, UniProt Q9BY41); experiment: Inhibition of HDAC8 after 30 mins by fluorescence microplate reader
T1 sequence (Q9BY41 whole entry): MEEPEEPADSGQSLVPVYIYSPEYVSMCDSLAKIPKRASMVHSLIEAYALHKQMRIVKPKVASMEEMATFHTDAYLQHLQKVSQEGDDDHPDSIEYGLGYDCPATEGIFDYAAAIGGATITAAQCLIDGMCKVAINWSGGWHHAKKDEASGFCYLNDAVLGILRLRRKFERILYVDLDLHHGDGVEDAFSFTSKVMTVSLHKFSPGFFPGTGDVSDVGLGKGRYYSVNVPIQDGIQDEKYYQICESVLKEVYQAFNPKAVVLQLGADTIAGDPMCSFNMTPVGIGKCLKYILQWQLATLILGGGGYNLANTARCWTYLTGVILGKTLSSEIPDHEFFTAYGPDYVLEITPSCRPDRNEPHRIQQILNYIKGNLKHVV
Summary of the method: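 HDAC8 mixed with compound at various concentrations, fluorogenic substrate added, 37 °C for 30 min; stopped with developer containing trypsin and TSA. Fluorescence read after 20 min (ex 390/em 460 nm); inhibition relative to control wells, IC50 by regression of concentration/inhibition data; mean ± SD of at least three determinations.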

[1] = target: T2, Protein deacetylase HDAC6 (Homo sapiens, UniProt Q9UBN7); experiment: Inhibition of HDAC6 in human HeLa cell nuclear extract after 30 mins by fluorescence microplate reader
T2 sequence (Q9UBN7 whole entry): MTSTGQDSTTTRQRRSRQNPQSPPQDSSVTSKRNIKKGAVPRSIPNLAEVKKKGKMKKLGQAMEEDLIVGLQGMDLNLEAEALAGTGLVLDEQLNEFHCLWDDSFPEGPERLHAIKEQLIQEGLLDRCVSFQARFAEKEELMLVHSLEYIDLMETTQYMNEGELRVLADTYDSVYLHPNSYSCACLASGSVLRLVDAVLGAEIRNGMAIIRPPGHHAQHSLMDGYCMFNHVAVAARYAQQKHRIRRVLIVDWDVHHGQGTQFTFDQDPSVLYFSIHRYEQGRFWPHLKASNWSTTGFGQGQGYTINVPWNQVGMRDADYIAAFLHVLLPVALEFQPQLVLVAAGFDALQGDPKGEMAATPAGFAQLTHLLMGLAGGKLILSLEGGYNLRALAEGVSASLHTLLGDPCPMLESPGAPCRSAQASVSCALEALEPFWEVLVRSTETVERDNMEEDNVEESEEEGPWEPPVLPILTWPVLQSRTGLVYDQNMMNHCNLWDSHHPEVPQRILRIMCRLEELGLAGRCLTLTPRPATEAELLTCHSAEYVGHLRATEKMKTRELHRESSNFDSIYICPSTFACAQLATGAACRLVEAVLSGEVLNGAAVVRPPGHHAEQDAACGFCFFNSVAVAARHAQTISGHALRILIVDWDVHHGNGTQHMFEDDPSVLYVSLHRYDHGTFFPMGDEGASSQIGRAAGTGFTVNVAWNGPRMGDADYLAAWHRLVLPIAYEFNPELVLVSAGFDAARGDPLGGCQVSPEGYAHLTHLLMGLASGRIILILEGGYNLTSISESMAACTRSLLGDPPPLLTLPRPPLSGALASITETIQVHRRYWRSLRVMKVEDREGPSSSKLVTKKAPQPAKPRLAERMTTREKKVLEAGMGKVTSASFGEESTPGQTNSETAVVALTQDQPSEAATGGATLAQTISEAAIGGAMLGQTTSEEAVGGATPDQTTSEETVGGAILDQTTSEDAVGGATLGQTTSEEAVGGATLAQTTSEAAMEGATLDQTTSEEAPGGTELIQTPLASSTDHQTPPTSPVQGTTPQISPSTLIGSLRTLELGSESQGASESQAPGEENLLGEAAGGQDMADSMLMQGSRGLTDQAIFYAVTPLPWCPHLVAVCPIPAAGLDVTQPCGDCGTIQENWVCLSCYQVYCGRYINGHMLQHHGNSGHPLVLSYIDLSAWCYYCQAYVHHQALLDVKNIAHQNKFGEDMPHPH

NB-4 = experiment: Cytotoxicity against human NB4 cells after 48 hrs by MTT assay; format: functional, cell-based; settings: NB-4, 48 h
HL-60 = experiment: Cytotoxicity against human HL60 cells after 48 hrs by MTT assay; format: functional, cell-based; settings: HL-60, 48 h
K562 = experiment: Cytotoxicity against human K562 cells after 48 hrs by MTT assay; format: functional, cell-based; settings: K562, 48 h
HeLa = experiment: Cytotoxicity against human HeLa cells after 48 hrs by MTT assay; format: functional, cell-based
Histone deacetylase = experiment: Inhibition of HDAC in human HeLa cell nuclear extract after 30 mins by fluorescence microplate reader; format: protein assay

IC50 (Histone deacetylase 8) [nM]	IC50 [1] [nM]	IC50 (Histone deacetylase) [µM]	SMILES	IC50 (NB-4) [µM]	IC50 (K562) [µM]	IC50 (HeLa) [µM]	further results
164	–	–	COc1ccc(NC(=O)[C@@H]2Cc3ccc(OCC(=O)NO)cc3CN2C(=O)c2ccccc2)cc1	–	–	–	IC50 (A549): 5.95 µM; IC50 (MDA-MB-231): 3050 nM
1020	–	–	COc1ccc(NC(=O)[C@@H]2Cc3ccc(OCC(=O)NO)cc3CN2C(=O)[C@@H](N)C(C)C)cc1	–	–	–	–
104	–	–	COc1ccc(NC(=O)[C@@H]2Cc3ccc(OCC(=O)NO)cc3CN2C(=O)[C@@H](NC(=O)OC(C)(C)C)C(C)C)cc1	–	–	–	IC50 (A549): 0.84 µM; IC50 (MDA-MB-231): 1580 nM
47	191	0.108	CC[C@H](C)[C@H](NC(=O)[C@@H]1CCCN1)C(=O)N1Cc2cc(OCC(=O)NO)ccc2C[C@H]1C(=O)Nc1ccc(OC)cc1.Cl	9.28	6.59	> 200	IC50 (HL-60): 69.8 µM
147	164	0.214	CC[C@H](C)[C@H](NC(=O)C1CCN(C(=O)OC(C)(C)C)CC1)C(=O)N1Cc2cc(OCC(=O)NO)ccc2C[C@H]1C(=O)Nc1ccc(OC)cc1	68.2	12.3	> 200	–
634	–	–	COc1ccc(NC(=O)[C@@H]2Cc3ccc(OCC(=O)NO)cc3CN2C(=O)[C@@H](N)Cc2ccc(O)cc2)cc1	–	–	–	–
759	–	–	O=C(COc1ccc2c(c1)CN(C(=O)CCc1ccccc1)[C@H](C(=O)Nc1ccccc1)C2)NO	–	–	–	–
514	–	–	COc1ccc(NC(=O)[C@@H]2Cc3ccc(OCC(=O)NO)cc3CN2C(=O)CNC(=O)OC(C)(C)C)cc1	–	–	–	–
1440	169	0.071	CC[C@H](C)[C@H](NC(=O)C1CCNCC1)C(=O)N1Cc2cc(OCC(=O)NO)ccc2C[C@H]1C(=O)Nc1ccc(OC)cc1.Cl	> 200	51.7	102	–
175	–	–	COc1ccc(NC(=O)[C@@H]2Cc3ccc(OCC(=O)NO)cc3CN2C(=O)[C@H](Cc2ccc(O)cc2)NC(=O)OC(C)(C)C)cc1	–	–	–	–
692	–	–	O=C(COc1ccc2c(c1)CN(C(=O)CCc1ccccc1)[C@H](C(=O)NCCc1ccccc1)C2)NO	–	–	–	–
163	–	–	COc1ccc(NC(=O)[C@@H]2Cc3ccc(OCC(=O)NO)cc3CN2C(=O)[C@H](CC(C)C)NC(=O)OC(C)(C)C)cc1	–	–	–	–
212	–	–	COc1ccc(NC(=O)[C@@H]2Cc3ccc(OCC(=O)NO)cc3CN2C(=O)[C@@H]2CCCN2C(=O)OC(C)(C)C)cc1	–	–	–	–
1280	–	–	COc1ccc(NC(=O)[C@@H]2Cc3ccc(OCC(=O)NO)cc3CN2C(=O)[C@H](C)N)cc1	–	–	–	–
201	116	0.128	CC[C@H](C)[C@H](NC(=O)[C@@H](NC(=O)OC(C)(C)C)C(C)C)C(=O)N1Cc2cc(OCC(=O)NO)ccc2C[C@H]1C(=O)Nc1ccc(OC)cc1	63.3	2.78	167	–
68	163	0.073	CC[C@H](C)[C@H](NC(=O)[C@@H](N)C(C)C)C(=O)N1Cc2cc(OCC(=O)NO)ccc2C[C@H]1C(=O)Nc1ccc(OC)cc1.Cl	69.9	20.4	118	–
